Data: PubChem BioAssay
Calls of active or inactive are those of the source.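 How the source made its calls, unless noted: active means Her2 level under about 52% in both replicate screens, with viability over 70% of control (limit read from the data); inconclusive means Her2 under the limit in one screen only, or viability under 70%; inactive means Her2 level above the set limit.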

Tests used:
[1] = reducers of endogenous Her2 protein level, primary screen, SKBR3 breast tumor cells, AlphaScreen, ATP viability (AID 461); conditions: 18-24 h, measured here: SKBR3 viability, ATP luminescence, at 10 µM;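 on Her2 level: lower value means less Her2 protein in the cells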;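 on viability: percent of carrier control wells set as 100% viability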
[2] = target: Receptor tyrosine-protein kinase erbB-2 (Homo sapiens) (UniProt P04626); test: as above; conditions: 18-24 h, at 10 µM, stronger effect = lower value
Chain of Receptor tyrosine-protein kinase erbB-2 (Homo sapiens) (P04626 whole entry, looked up): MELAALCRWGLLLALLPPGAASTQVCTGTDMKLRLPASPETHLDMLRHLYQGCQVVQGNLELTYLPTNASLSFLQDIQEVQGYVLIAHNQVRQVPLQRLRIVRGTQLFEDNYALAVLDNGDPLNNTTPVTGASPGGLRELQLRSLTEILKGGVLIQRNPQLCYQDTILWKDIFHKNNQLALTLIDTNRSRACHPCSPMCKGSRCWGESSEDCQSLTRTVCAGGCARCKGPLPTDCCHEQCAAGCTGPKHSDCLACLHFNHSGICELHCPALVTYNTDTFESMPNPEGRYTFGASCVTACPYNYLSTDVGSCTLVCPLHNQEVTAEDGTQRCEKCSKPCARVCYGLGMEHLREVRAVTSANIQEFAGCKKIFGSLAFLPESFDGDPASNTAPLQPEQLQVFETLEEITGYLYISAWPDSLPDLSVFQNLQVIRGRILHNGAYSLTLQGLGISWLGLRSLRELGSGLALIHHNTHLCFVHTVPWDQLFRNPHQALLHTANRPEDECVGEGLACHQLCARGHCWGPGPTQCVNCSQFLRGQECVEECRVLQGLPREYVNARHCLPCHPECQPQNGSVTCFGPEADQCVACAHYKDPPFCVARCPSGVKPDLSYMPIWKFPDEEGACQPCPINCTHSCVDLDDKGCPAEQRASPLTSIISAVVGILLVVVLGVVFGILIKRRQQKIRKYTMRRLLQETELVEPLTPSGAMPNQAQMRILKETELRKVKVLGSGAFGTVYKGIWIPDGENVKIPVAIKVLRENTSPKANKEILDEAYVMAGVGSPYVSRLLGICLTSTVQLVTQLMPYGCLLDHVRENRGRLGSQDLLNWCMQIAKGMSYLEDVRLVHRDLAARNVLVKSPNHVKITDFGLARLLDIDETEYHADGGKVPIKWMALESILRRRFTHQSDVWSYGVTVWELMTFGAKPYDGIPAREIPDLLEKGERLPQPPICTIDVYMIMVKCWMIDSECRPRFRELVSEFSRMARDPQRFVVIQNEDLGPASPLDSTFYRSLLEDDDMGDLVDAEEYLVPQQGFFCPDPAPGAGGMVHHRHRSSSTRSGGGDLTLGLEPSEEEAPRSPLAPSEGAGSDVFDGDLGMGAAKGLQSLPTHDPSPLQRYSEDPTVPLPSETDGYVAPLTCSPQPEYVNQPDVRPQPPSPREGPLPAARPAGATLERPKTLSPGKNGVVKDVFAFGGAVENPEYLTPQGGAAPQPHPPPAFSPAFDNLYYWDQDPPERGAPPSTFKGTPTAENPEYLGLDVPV

[3] = SK-BR-3 cell growth inhibitors, pilot screen, 24 h, human (AID 572;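 active means viability at or below 10% of carrier control in both of two separate runs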;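 further: compound exposure lasted between 18 and 24 h rather than exactly 24 h; 100% = carrier-treated control wells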); conditions: SK-BR-3 viability, CellTiter-Glo luminescence, at 10 µM, stronger effect = lower value
[4] = HUVEC growth inhibition – cell-based, human, primary screen (AID 575;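 active means viability at or below 30% in both replicate assays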;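 further: 100% = median of untreated cell wells with 0.1% DMSO on each plate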); conditions: HUVEC proliferation, CellTiter-Glo luminescence, 72 h; at 10 µM; stronger effect = lower value
Procedure, shortened: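 material = primary HUVEC, no more than 12 passages | input = 1250 cells per well | controls = vehicle and MePR control wells | measured by = CTG luminescence | times = 72 h compound incubation | format = collagen-coated 384-well format | read-out = % viability vs DMSO wells | doses = single 10 µM dose, 0.1% DMSO, from 5x medium stock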

[5] = growth inhibitors of H69AR lung tumor, primary screen, human, duplicate replicates (AID 580;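 active means viability at or under a set limit in both replicates, limit being median viability minus 3 SD, cut at about 48% in these data, passing the limit was not always enough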;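 further: 100% = mean luminescence of untreated wells and 0% = no signal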); conditions: H69AR lung tumor cells viability, ATP luminescence, 72 h; at 10 µM; stronger effect = lower value
[6] = reversal of MRP1-mediated doxorubicin resistance, pilot screen, H69AR cells, doxorubicin co-treatment (AID 601;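 active means viability loss from added drug above about 55%, and viability with drug at most 40%, in both replicates, limit read from the data, passing the limit was not always enough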); conditions: CellTiter-Glo, 72 h, at 10 µM; for differential viability (reversal): stronger effect = higher value
[7] = 384-well plate pilot, post-Golgi transport modulator project, inhibition of yeast transport mutant growth (AID 636; in the data active means inhibition above about 31%); conditions: absorbance 615 nm, about 18 h, stronger effect = higher value
[8] = growth suppression of yeast trafficking mutant, preliminary HTS, modulators of trafficking downstream of Golgi apparatus project, 1536-format plate, OD 615 nm (AID 637; in the data active means inhibition above about 30%); conditions: yeast transport mutant growth, absorbance 615 nm, 18 h; stronger effect = higher value
[9] = H69AR cells + 2 uM doxorubicin, measured here: viability with 2 uM doxorubicin, stronger effect = lower value
[10] = H69AR cells, compound alone cytotoxicity

Compound	viability [1] [%]	Her2 level [2]	viability [3]	viability [4]	viability [5]	differential viability (reversal) ([6]; H69AR cells + 2 uM doxorubicin)	viability [6, 9] [%]	viability [6, 10] [%]	inhibition [7]	inhibition [8]
O=C(NCc1ccccc1)N1CCn2c(nc3ccccc32)C1	93.5	91.5% (inactive)	93.5% (inactive)	90.2% (inactive)	92.9% (inactive)	14.2% (inactive)	78.7	92.9	-3.73% (inactive)	1.15% (inactive)
COc1ccc(N2CCN(C(c3cccc(OC)c3OC)c3nnnn3C3CCCC3)CC2)cc1 (stereo not given)	88	121% (inactive)	88% (inactive)	94.4% (inactive)	88.5% (inactive)	-0.405% (inactive)	88.9	88.5	4.61% (inactive)	-2.06% (inactive)
O=C1c2ccccc2CN1CCNS(=O)(=O)c1ccc(Cl)cc1	104	92.5% (inactive)	104% (inactive)	98% (inactive)	88% (inactive)	3.27% (inactive)	84.8	88	-7.87% (inactive)	-0.63% (inactive)
N#Cc1c(N2C(=O)C3C4C=CC(C4)C3C2=O)sc2c1CCC2 (stereo not given)	91.5	86.5% (inactive)	91.5% (inactive)	91% (inactive)	90.3% (inactive)	-10.1% (inactive)	100	90.3	-5.07% (inactive)	-2.62% (inactive)
FC(F)(F)c1nnc2sc(-c3cccs3)nn12	102	86.5% (inactive)	102% (inactive)	93.9% (inactive)	113% (inactive)	19.7% (inactive)	93	113	-7.43% (inactive)	4.6% (inactive)
COc1ccc(-c2noc(CSc3nc(N)c(-c4ccccc4)c(=O)[nH]3)n2)cc1OC	106	94.5% (inactive)	106% (inactive)	94.6% (inactive)	84.7% (inactive)	-0.7% (inactive)	85.4	84.7	-4.13% (inactive)	-3.97% (inactive)
CCCn1c2c(c(O)c(C(=O)Nc3ccc(C)cn3)c1=O)CCCC2	102	82.5% (inactive)	102% (inactive)	96.8% (inactive)	88% (inactive)	-9.88% (inactive)	97.9	88	-2.89% (inactive)	-5.81% (inactive)
CCN(Cc1cc2cc(OC)ccc2[nH]c1=O)C(=O)c1ccncc1	89	100% (inactive)	89% (inactive)	97.8% (inactive)	99.5% (inactive)	-3.88% (inactive)	103	99.5	-2.13% (inactive)	9.05% (inactive)
c1ccc2c(c1)sc1nnnn12	94.5	81% (inactive)	94.5% (inactive)	79.9% (inactive)	86.6% (inactive)	-13.7% (inactive)	100	86.6	-5.07% (inactive)	1.97% (inactive)
COc1ccc(OC)c(C2C(C(=O)Nc3cccnc3)=C(C)NC3=C2C(=O)CCC3)c1 (stereo not given)	101	81% (inactive)	101% (inactive)	88.3% (inactive)	98.4% (inactive)	15.1% (inactive)	83.3	98.4	-6.22% (inactive)	1.8% (inactive)
COc1cccc(-c2nc(CS(=O)CC(=O)NCCCOC(C)C)c(C)o2)c1 (stereo not given)	102	108% (inactive)	102% (inactive)	118% (inactive)	101% (inactive)	6.34% (inactive)	95.1	101	-1.6% (inactive)	-6.94% (inactive)
CCOC(=O)CNC(=O)Nc1ccccc1C(=O)OC	116	86.5% (inactive)	116% (inactive)	96.7% (inactive)	94.1% (inactive)	8.77% (inactive)	85.3	94.1	-2.5% (inactive)	1.29% (inactive)
CC(C)C(=O)Nc1ccc2c(c1)nc1n2CCSC1	104	95% (inactive)	104% (inactive)	111% (inactive)	95.4% (inactive)	10.4% (inactive)	85	95.4	-0.78% (inactive)	-6.83% (inactive)
O=C(C1CC1)N(Cc1ccco1)c1nc(-c2ccccc2)cs1	96.5	108% (inactive)	96.5% (inactive)	81.4% (inactive)	86.4% (inactive)	1.75% (inactive)	84.7	86.4	-5.6% (inactive)	-8.36% (inactive)
Cn1c(COc2ccc(Cl)cc2)nnc1SCC(=O)NC1CCCCC1	77	108% (inactive)	77% (inactive)	89.5% (inactive)	103% (inactive)	9.25% (inactive)	94	103	2.13% (inactive)	20.8% (inactive)
CCC(C)NC(=O)c1ccccc1NC(=O)C(C)N(c1ccccc1)S(C)(=O)=O (stereo not given)	93	102% (inactive)	93% (inactive)	89.5% (inactive)	94.5% (inactive)	-7.6% (inactive)	102	94.5	-4.19% (inactive)	5.57% (inactive)

Compound	viability [1] [%]	Her2 level [2]	viability [3]	viability [4]	viability [5]	differential viability (reversal) ([6]; H69AR cells + 2 uM doxorubicin)	viability [6, 9] [%]	viability [6, 10] [%]	inhibition [7]	inhibition [8]
COc1ccccc1NC(=O)c1ccc(COc2ccccc2OC)o1	95.5	97% (inactive)	95.5% (inactive)	87.6% (inactive)	97.2% (inactive)	5.99% (inactive)	91.3	97.2	-6.27% (inactive)	0% (inactive)
c1cc(-c2nc3ccccc3o2)nc(-c2nc3ccccc3o2)c1	122	94.5% (inactive)	122% (inactive)	90.9% (inactive)	87.6% (inactive)	7.43% (inactive)	80.2	87.6	-4.21% (inactive)	1.83% (inactive)
Cc1nc2ccccc2c(=O)n1/N=C/c1ccncc1	95	99.5% (inactive)	95% (inactive)	105% (inactive)	103% (inactive)	12.4% (inactive)	91.1	103	-6.13% (inactive)	-1.94% (inactive)
COc1ccc(CCn2c(=N)c(C#N)cc3c(=O)n4ccccc4nc32)cc1	95	84.5% (inactive)	95% (inactive)	79.7% (inactive)	65.2% (inactive)	2.31% (inactive)	62.9	65.2	-8.78% (inactive)	5.17% (inactive)
O=C(CSCc1cccc(F)c1)N1CCN(c2ccccc2)CC1	92	93.5% (inactive)	92% (inactive)	91% (inactive)	101% (inactive)	5.28% (inactive)	96	101	-5% (inactive)	-4.67% (inactive)
COc1ccc(NC(=O)C(C)NS(=O)(=O)c2ccc(NC(C)=O)cc2)cc1Cl (stereo not given)	124	97% (inactive)	124% (inactive)	103% (inactive)	95% (inactive)	7.65% (inactive)	87.4	95	-6% (inactive)	-1.75% (inactive)
COc1cccc(-c2nnc(SCC(=O)N3CCCc4ccccc43)o2)c1	93.5	87.5% (inactive)	93.5% (inactive)	60.4% (inactive)	90.6% (inactive)	4.79% (inactive)	85.8	90.6	-4.61% (inactive)	-3.33% (inactive)
Cc1cc(C(=O)OCCO)c(C#N)c(N)n1	92	90.5% (inactive)	92% (inactive)	95.9% (inactive)	92.1% (inactive)	-5.51% (inactive)	97.6	92.1	-3.87% (inactive)	1.94% (inactive)
CC(C)CCN1CC(C(=O)NCc2ccccc2)CC1=O (stereo not given)	88.5	87.5% (inactive)	88.5% (inactive)	88% (inactive)	92.6% (inactive)	1.32% (inactive)	91.2	92.6	1.28% (inactive)	-0.83% (inactive)
COC(=O)c1ccc(Cl)c(NC(C)=O)c1	108	99.5% (inactive)	108% (inactive)	70.9% (inactive)	97.2% (inactive)	7.73% (inactive)	89.5	97.2	-1.17% (inactive)	-0.33% (inactive)
COc1ccc(N2CCN(C(=O)COc3ccc4ccccc4c3)CC2)cc1	77.5	86.5% (inactive)	77.5% (inactive)	84.8% (inactive)	108% (inactive)	17.1% (inactive)	90.8	108	-6.35% (inactive)	3.11% (inactive)
CCOc1ccc(NC(=O)CSc2nnnn2CC(=O)O)cc1	104	98% (inactive)	104% (inactive)	96% (inactive)	95.7% (inactive)	-4.13% (inactive)	99.8	95.7	-3.16% (inactive)	-5.65% (inactive)
CC(C)CCNC(=O)C(c1cccs1)N(CC1CCCO1)C(=O)Cn1nnc2ccccc21 (stereo not given)	116	112% (inactive)	116% (inactive)	96.2% (inactive)	89.8% (inactive)	4.32% (inactive)	85.5	89.8	-5.71% (inactive)	-6.33% (inactive)
CCCCC(O)(C(NC=O)C(=O)OC)C(F)(F)F (stereo not given)	95.5	85% (inactive)	95.5% (inactive)	108% (inactive)	99.4% (inactive)	3.77% (inactive)	95.7	99.4	-2.27% (inactive)	7.58% (inactive)
O=C(NCC(c1cccnc1)N1CCOCC1)c1ccco1 (stereo not given)	97	71% (inactive)	97% (inactive)	106% (inactive)	98.9% (inactive)	8.38% (inactive)	90.6	98.9	-4.87% (inactive)	1.17% (inactive)
O=C(O)c1cccc(CN2C(=O)SC(Nc3ccccc3)C2=O)c1 (stereo not given)	110	89% (inactive)	110% (inactive)	83% (inactive)	103% (inactive)	8.78% (inactive)	94	103	-4.8% (inactive)	2.95% (inactive)
